Screening results from PubChem.
TNAP inh hiacc = TNAP (human) inhibition, high acceptor; purified TNAP, CDP-star luminescence, 1 M DEA; inhibition, % at 20 µM; 200,000 tested, 0.03% active; AID 1135;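 active = over 50% inhibition of tissue-nonspecific alkaline phosphatase at 20 µM in the single-dose screen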
Target sequence (P05186 whole entry, looked up): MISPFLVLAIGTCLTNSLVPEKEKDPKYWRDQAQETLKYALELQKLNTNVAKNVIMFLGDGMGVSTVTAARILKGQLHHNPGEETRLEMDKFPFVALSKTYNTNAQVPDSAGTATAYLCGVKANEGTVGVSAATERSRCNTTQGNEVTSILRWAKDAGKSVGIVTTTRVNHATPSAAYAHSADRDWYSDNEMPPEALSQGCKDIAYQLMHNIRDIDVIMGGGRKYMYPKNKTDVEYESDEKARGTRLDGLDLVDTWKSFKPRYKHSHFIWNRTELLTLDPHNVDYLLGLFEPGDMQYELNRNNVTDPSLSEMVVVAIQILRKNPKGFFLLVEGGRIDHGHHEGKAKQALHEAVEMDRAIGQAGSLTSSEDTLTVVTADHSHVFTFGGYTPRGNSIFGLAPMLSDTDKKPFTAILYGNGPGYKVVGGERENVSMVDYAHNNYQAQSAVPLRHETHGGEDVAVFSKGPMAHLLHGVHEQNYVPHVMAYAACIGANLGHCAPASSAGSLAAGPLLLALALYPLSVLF
bCat KO growth = beta-catenin-lacking colon tumor cell growth suppression; HCT116 beta-catenin knockout viability, CellTiter-Glo, 60 h; stronger effect = lower value; AID 818; viability, % at 10 µM; 140,000 tested, 1.5% active;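 active = viability at or under a set limit, the compound median less 4 SD, cut at about 6% in these data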
HCT116 PTEN-null = PTEN-deleted cell growth suppression; HCT116 PTEN-null viability, CellTiter-Glo, 60 h; stronger effect = lower value; viability, % at 10 µM; 140,000 tested, 1.2% active;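 active = viability at or below a set limit, 4 SD under the median of all tested compounds, cut at about 3.7% in these data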;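 note: PTEN knockout HCT116 line with beta catenin targeted HCT116 as companion control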
TNAP inh noacc = inhibitors of human TNAP without phosphate acceptor; inhibition, % at 20 µM; P05186; purified TNAP, CDP-star luminescence, 30 min; 200,000 tested, 0.26% active;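 active = tissue-nonspecific alkaline phosphatase inhibition above about 50% at 20 µM in the single-dose screen, limit read from the data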
Lmaj promast = inhibitors of Leishmania major promastigote growth. Leishmania major promastigotes, resazurin fluorescence viability. inhibition, % at 10 µM. 200,000 tested, 9% active. AID 1063; in the data active = inhibition above about 50%;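 note: promastigotes grown with compound for 44 hours at 28 °C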
TNAP act hi DEA = TNAP (human) activation, high acceptor. P05186. purified TNAP, CDP-star luminescence, 1 M DEA, 30 min; stronger effect = higher value; 0 = EDTA background, 1 = DMSO-only activity. activation factor at 20 µM. 200,000 tested, under 10 active;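 active = activation factor at least 2 at 20 µM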
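system = human TNAP | amount = enzyme diluted 1/800 final | reagent = 100 µM CDP-star substrate | signal = luminescent substrate turnover signal | dosing = one dose, 20 µM | benchmarks = EDTA negative control, DMSO positive control | measure = activation factor | timing = 30 min reaction, room temperature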
Numbers stand for hits; n = inactive; x = no result given. Shown are actives, neighbours in structure and some others; about 9.6% of the full set was active somewhere.

SMILES	TNAP inh hiacc	bCat KO growth	HCT116 PTEN-null	TNAP inh noacc	Lmaj promast	TNAP act hi DEA
O=C(Nc1nnc(-c2ccco2)o1)c1ccc2ccccc2c1	n	n	n	n	68.9	n
C=CCn1c(SCc2nc3cc(C(=O)OC)ccc3c(=O)[nH]2)nc2sc(CC)cc2c1=O	n	n	n	n	58.7	n
Cc1ccc(-c2cccc(CN3CCN(C4CCN(C(C)C)CC4)C(CCO)C3)c2)o1 (stereo unspecified)	n	x	x	n	52	n
COc1ccc(CNC(=O)C/C(C)=N/NC(=O)COc2ccc(C)cc2Br)cc1	n	x	x	n	n	n
C=CCN(C(=O)CSC1=NC(=O)CN1C(C)=O)c1nc(C)c(-c2ccccc2)s1	n	x	x	n	89	n
COCCCNCCCOc1ccc(Cl)cc1C(C)(C)C	n	4.0	3.1	n	100.3	n
O=C(NCc1cccs1)Nc1cccc(Cl)c1	x	x	x	x	n	x
Cc1ccc(NS(=O)(=O)c2cccc(C(=O)N/N=C/c3ccc4c(c3)OCCO4)c2)c(C)c1	n	n	n	n	n	n
CCOC(=O)c1ccc(NC(=O)N2CCOCC2)cc1	n	x	x	n	n	n
CC(C)(C)c1ccc(OCCNC(=S)NC(=O)c2cccnc2)cc1	n	n	n	n	53	n
Brc1ccccc1-c1nnc(CSc2nncn2-c2ccccc2)o1	n	n	n	n	98	n
CC(=O)Nc1ccc(C(=O)N/N=C/c2cc(Br)cc(Br)c2O)cc1	n	x	x	n	n	n
COc1cccc2cc(-c3nc4ccccc4o3)c(=O)oc12	n	x	x	n	58	n
COc1ccc(C(=O)C2CCCN(Cc3ccc(C#CCCO)cc3)C2)c(OC)c1 (stereo unspecified)	n	x	x	n	n	n
Cc1ccc(N2C(=O)C3C4C=CC(CNC(=S)Nc5ccc(Cl)cc5)(O4)C3C2=O)cc1 (stereo unspecified)	n	n	n	n	83	n
COc1ccc2c(c1)O[C@H](c1ccc3c(c1)OCO3)[C@@H](OC(=O)N[C@H](C)C1CCCCC1)C2=O	n	n	1.2	n	n	n
CCOC(=O)c1ccc2c(c1)N(Cc1ccccc1C)C(=O)c1ccccc1S2=O (stereo unspecified)	x	n	n	x	99	x
CC1=CC2=NC(=O)/C(=C\c3cccn3CCOc3cc(C)ccc3C)C(=N)N2O1	n	n	n	n	53	n
CCOc1ccc(NC2=C(OC)C(=O)c3ccccc3C2=O)cc1	n	n	n	n	n	n
Cc1cccc(OCCCC(=O)Nc2ccc(N(C)C)cc2)c1	n	n	n	n	96.5	n
CC1CCc2c(sc(Nc3nc4c(F)cccc4s3)c2C(N)=O)C1 (stereo unspecified)	n	n	n	n	n	n
Cc1cccc(C(=O)N(c2ccccn2)C(C)c2ccco2)c1 (stereo unspecified)	n	x	x	n	56	n
CN(C)CCCn1c(SCC(=O)N2c3ccccc3Sc3ccccc32)nc2ccccc2c1=O	n	1.6	1.7	n	101	n
Cc1ccccc1/C=N/Nc1ccnc2cc(Cl)ccc12	n	n	n	n	98	n
Cc1nc2ccccn2c1C(=O)N/N=C/c1ccc(CNC(=O)C(=O)Nc2ccccc2)o1	n	n	n	n	n	n
SMILES	TNAP inh hiacc	bCat KO growth	HCT116 PTEN-null	TNAP inh noacc	Lmaj promast	TNAP act hi DEA
O=C(COC(=O)C1COc2ccccc2O1)Nc1cccc(S(=O)(=O)N2CCCCC2)c1 (stereo unspecified)	n	x	x	n	n	n
CCNC(=S)Nc1cc(-c2ccc(Cl)cc2)[nH]n1	n	x	x	n	n	n
COc1ccc(NC(=O)c2nn(C34CC5CC(CC(C5)C3)C4)cc2[N+](=O)[O-])cc1	n	n	n	n	96	n
CC(C)(C)CC(C)(C)NCC(O)COc1c(F)cc(Br)cc1F (stereo unspecified)	n	n	n	n	100	n
OCCN1CCN(C(c2cccs2)c2ccc3cccnc3c2O)CC1 (stereo unspecified)	n	n	n	n	53	n
Cc1ccc(C(=O)NCc2ccco2)cc1S(=O)(=O)N1CCCCC1	n	n	n	n	n	n
CCCc1nc(SCC(=O)N2CCC(Cc3ccccc3)CC2)c2c(=O)n(C)c(=O)n(C)c2n1	n	n	1.4	n	n	n
COC(=O)C1=C(CSc2nncn2C)NC(=O)NC1c1ccc(F)cc1 (stereo unspecified)	n	n	n	n	n	n
CCOc1ccc(CN2CCN(Cc3cn(CC)nc3C)CC2CCO)cc1 (stereo unspecified)	n	x	x	n	n	n
O=C1/C(=C\c2cccs2)SC(=S)N1C1CCS(=O)(=O)C1 (stereo unspecified)	n	x	x	n	77	n
COC(=O)C1CCN(C2CC(=O)N(c3cc(C)cc(C)c3)C2=O)CC1 (stereo unspecified)	n	x	x	n	n	n
COc1ccc(NS(=O)(=O)c2cc(NC(=O)c3cccc(OCc4c(C)noc4C)c3)ccc2OC)cc1	n	n	n	n	98	n
COc1ccccc1C(=O)NCC1CCN(c2ccc(S(=O)(=O)N3CCOCC3)cc2)CC1	n	n	n	n	99.6	n
CCCC(=O)Nc1cc(-c2nc3ncccc3o2)ccc1C	n	n	n	n	89	n
Cc1cc2cc(CNC(=O)Nc3ccccc3)ccc2[nH]1	n	x	x	n	n	n
Cc1ccc(C(=O)N/N=C/c2ccc([N+](=O)[O-])s2)cc1	n	1.9	1.3	n	99	n
COCCCNC(=O)c1cc(C(=O)c2ccccc2Br)c[nH]1	n	x	x	n	n	n
CCn1cc([N+](=O)[O-])c(C(=O)N2N=C(c3cccc4ccccc34)CC2c2ccccc2O)n1 (stereo unspecified)	n	3.4	n	n	74	n
CCNC(=S)SCCOc1ccc(C)cc1	n	n	n	n	57	n
O=C(COc1ccccc1[N+](=O)[O-])N1CCC(Cc2ccccc2)CC1	n	x	x	n	n	n
CC(C)C[C@@H]1NC(=O)[C@H](CO)NC(=O)c2cc([N+](=O)[O-])cc(I)c2OCC[C@@H](C(N)=O)NC1=O	n	n	n	n	n	n
Cc1ccnc(NS(=O)(=O)c2ccc(NC(=O)CSc3nc(-c4ccccc4)cc(=O)[nH]3)cc2)n1	n	x	x	n	94	n
C(=N\N1CCN(Cc2ccccc2)CC1)/c1ccc(-c2ccccc2)cc1	n	x	x	n	n	n
O=C(NCc1ccncc1)c1cc(C(=O)C2CC2)c[nH]1	n	x	x	n	n	n
O=C(O)c1ccc(Nc2nc(-c3cccnc3)nc3ccccc23)cc1	n	x	x	n	n	n
CCOC(=O)C1(CCCc2ccccc2)CCN(C(=O)C2=C(C)OCCO2)CC1	n	x	x	n	n	n
